{"source": "ChEMBL document CHEMBL1142233", "about": "“Treatment of diabetes and atherosclerosis by inhibiting fatty-acid-binding protein aP2” (2007)", "key": {"Macrophage": {"tested_on": "Macrophage", "experiment": "Decrease in MCP1 production in mouse aP2+/+ macrophage cells after 24 hrs", "format": "functional, cell-based", "summary_of_the_method": "(§1)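 Immortalized mouse macrophage lines (aP2−/−R re-expressing aP2) kept 24 h in RPMI plus 5% LPDS with inhibitor 0–25 μM in DMSO. MCP-1 in supernatant measured by ELISA and expressed relative to inhibitor-free cells of each line. At least triplicate.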"}, "[1]": {"experiment": "Decrease in MCP1 production in mouse aP2-/-R macrophage cells (re-expression of aP2) after 24 hrs", "format": "functional, cell-based", "summary_of_the_method": "as §1"}, "Mus musculus [2]": {"tested_on": "Mus musculus", "experiment": "Inhibition of aP2 in 5-week old apoE-/- C57BL/6J mouse fed on western diet and administered with 15 mg/kg/day, po drug at 12 week in late intervention study assessed as reduction of atherosclerotic lesion in en face aorta relative to control", "format": "functional", "set-up": "scale not given: the % may be the effect or the level left", "summary_of_the_method": "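Male Apoe⁻/⁻ C57BL/6J mice were fed a western diet (21% fat, 0.21% cholesterol) from 4–5 weeks of age. They were gavaged for 6 weeks with 15 mg kg⁻¹ d⁻¹ in vehicle (10% 1-methyl-2-pyrrolidone, 5% cremophor EL with ethanol, in water), starting at 5 weeks (early) or 12 weeks (late). Perfusion-fixed, pinned-out aortas were stained with Sudan IV and lesion area was quantified.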"}, "Mus musculus [3]": {"tested_on": "Mus musculus", "experiment": "Effect on triglyceride level in 5-week old apoE-/- C57BL/6J mouse fed on western diet and 15 mg/kg/day, po drug simultaneously in 5-11 week early intervention study", "format": "functional", "summary_of_the_method": "(§2)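 Male Apoe−/− mice on western diet (21% fat, 0.21% cholesterol) from 4–5 weeks of age. Oral gavage for 6 weeks from age 5 or 12 weeks; vehicle 10% 1-methyl-2-pyrrolidone, 5% cremophor EL with ethanol in water. Blood taken after 6 h fast before and after treatment. Glucose by meter; insulin by ELISA; lipids and glycerol colorimetric.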"}, "Mus musculus [4]": {"tested_on": "Mus musculus", "experiment": "Effect on glycerol level in 5-week old apoE-/- C57BL/6J mouse fed on western diet and 15 mg/kg/day, po drug simultaneously in 5-11 week early intervention study", "format": "functional", "summary_of_the_method": "as §2"}, "Mus musculus [5]": {"tested_on": "Mus musculus", "experiment": "Decrease in Fasn expression in liver of ob/ob mouse at 40 mg/kg/day, po", "format": "functional, organism-based", "summary_of_the_method": "(§3)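 Liver from male ob/ob mice gavaged daily for 6 weeks from 8 weeks of age, n = 6 per group. mRNA measured by SYBR Green real-time PCR: 95 °C 4 min, then 50 cycles of 95 °C 15 s, 58 °C 30 s, 72 °C 30 s. Normalized to 18s rRNA.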"}, "Mus musculus [6]": {"tested_on": "Mus musculus", "experiment": "Decrease in Acaca expression in liver of ob/ob mouse at 40 mg/kg/day, po", "format": "functional, organism-based", "summary_of_the_method": "as §3"}, "Mus musculus [7]": {"tested_on": "Mus musculus", "experiment": "Inhibition of JNK1 activity in ob/ob mouse liver at 40 mg/kg/day, po relative to control", "format": "functional, organism-based", "summary_of_the_method": "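Liver lysates (500–1,000 μg protein) from ob/ob mice gavaged at 40 mg kg⁻¹ d⁻¹ were immunoprecipitated with JNK1 antibody. The beads were incubated with 10 μCi ³²P-γATP, 10 μM ATP and 5 μg c-jun fusion protein in Hepes pH 7.4/MgCl₂ buffer at 30 °C for 20 min. The reaction was stopped with Laemmli buffer and quantified.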"}, "Mus musculus [8]": {"tested_on": "Mus musculus", "experiment": "Effect on cholesterol level in ob/ob mouse at 40 mg/kg/day, po after 6 weeks relative to control", "format": "functional", "summary_of_the_method": "(§4)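 Male ob/ob mice given oral gavage daily for 6 weeks from 8 weeks old, n = 6 per group. Blood taken after 6 h fast before and after treatment; fed glucose taken at week 2. Glucose by meter on 3 μl whole blood, insulin by ultrasensitive ELISA, cholesterol, FFA and glycerol by colorimetric microplate assays.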"}, "Mus musculus [9]": {"tested_on": "Mus musculus", "experiment": "Increase in adiponectin level in ob/ob mouse plasma at 40 mg/kg/day, po after 6 weeks relative to control", "format": "functional, organism-based", "summary_of_the_method": "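Plasma from male ob/ob mice after 6 weeks of daily oral gavage (started at 8 weeks), 6 h fasted, n = 6 per group. Adiponectin measured by ELISA.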"}, "Mus musculus [10]": {"tested_on": "Mus musculus", "experiment": "Effect on glycerol level in ob/ob mouse at 40 mg/kg/day, po after 6 weeks relative to control", "format": "functional", "summary_of_the_method": "as §4"}, "Mus musculus [11]": {"tested_on": "Mus musculus", "experiment": "Effect on glucose level in 5-week old apoE-/- C57BL/6J mouse fed on western diet and administered with 15 mg/kg/day, po drug at 12 week in 12-18 week late intervention study", "format": "functional", "summary_of_the_method": "as §2"}, "Mus musculus [12]": {"tested_on": "Mus musculus", "experiment": "Effect on cholesterol level in 5-week old apoE-/- C57BL/6J mouse fed on western diet and administered with 15 mg/kg/day, po drug at 12 week in 12-18 week late intervention study", "format": "functional", "summary_of_the_method": "as §2"}, "Mus musculus [13]": {"tested_on": "Mus musculus", "experiment": "Effect on triglyceride level in 5-week old apoE-/- C57BL/6J mouse fed on western diet and administered with 15 mg/kg/day, po drug at 12 week in 12-18 week late intervention study", "format": "functional", "summary_of_the_method": "as §2"}, "THP-1 [14]": {"tested_on": "THP-1", "experiment": "Reduction of cholesterol ester accumulation in human THP1 cells at 25 uM after 4 days relative to control", "format": "functional", "set-up": "scale not given: the % may be the effect or the level left", "summary_of_the_method": "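THP-1 monocytes were made into macrophages with 100 nM PMA for 24 h, then loaded for 24 h with 50 μg ml⁻¹ acLDL in 5% LPDS. They were then held 4 days in 10% FBS with 25 μM inhibitor or DMSO. After hexane/isopropanol extraction, cholesterol ester was taken as total minus free cholesterol, per cellular protein.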"}, "[15]": {"experiment": "Reduction in total cholesterol ester content in mouse aP2-/-R macrophage cells (re-expression of aP2) at 25 uM relative to control", "format": "functional, cell-based"}, "THP-1 [16]": {"tested_on": "THP-1", "experiment": "Reduction of Mcp1 expression in human THP1 cells expressing aP2 relative to control", "format": "functional, cell-based"}, "[17]": {"experiment": "Reduction of Mcp1 expression mouse aP2+/+ macrophage cells relative to control", "format": "functional, cell-based", "summary_of_the_method": "(§5)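 Mouse aP2⁺/⁺ and aP2-reconstituted aP2⁻/⁻ macrophage lines were grown in RPMI with FBS or 5% LPDS, with inhibitor in DMSO or vehicle. Mcp-1, Il1β, Il6 and Tnf mRNA were measured by SYBR Green qRT-PCR (annealing at 58 °C, 50 cycles), normalized to 18s rRNA and then to untreated cells. Mean ± s.e.m.; at least triplicate.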"}, "Mus musculus [18]": {"tested_on": "Mus musculus", "experiment": "Decrease in F4/80 (Emr1) expression in ob/ob mouse adipose tissue at 40 mg/kg/day, po", "format": "functional, organism-based"}, "Mus musculus [19]": {"tested_on": "Mus musculus", "experiment": "Decrease in Cd68 expression in ob/ob mouse adipose tissue at 40 mg/kg/day, po", "format": "functional, organism-based"}, "Mus musculus [20]": {"tested_on": "Mus musculus", "experiment": "Decrease in IL1-beta expression in ob/ob mouse adipose tissue at 40 mg/kg/day, po", "format": "functional, organism-based"}, "[21]": {"experiment": "Reduction of IL1-beta expressed in mouse aP2-/-R macrophage cells (re-expression of aP2) relative to control", "format": "functional, cell-based", "summary_of_the_method": "as §5"}, "Mus musculus [22]": {"tested_on": "Mus musculus", "experiment": "Increase in glucose metabolism in ob/ob mouse at 40 mg/kg/day, po after 4 weeks by glucose tolerance test", "format": "functional, organism-based", "summary_of_the_method": "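Male ob/ob mice after 4 weeks of daily 40 mg kg⁻¹ oral gavage (started at 8 weeks), n = 6 per group. Glucose tolerance tested with 0.5 g kg⁻¹ intraperitoneal glucose after an overnight fast.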"}, "THP-1 [23]": {"tested_on": "THP-1", "experiment": "Decrease in MCP1 production in human THP1 cells expressing aP2 after 24 hrs", "format": "functional, cell-based", "summary_of_the_method": "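THP-1 monocytes differentiated with 100 nM PMA for 24 h. Incubated 24 h in RPMI with 5% lipoprotein-deficient serum with inhibitor 0–25 μM in DMSO. Supernatant MCP-1 measured by ELISA and normalized to cellular protein. At least triplicate.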"}}, "note": "Active and inactive are the calls of the source. The rule behind the calls is not given here."}
{"smiles": "CCc1c(-c2ccccc2)c(-c2ccccc2)nn1-c1ccccc1-c1cccc(OCC(=O)O)c1", "values": [{"measurement": "Activity", "setting": "Macrophage", "value": "Active"}, {"measurement": "Activity", "setting": "[1]", "value": "Active"}, {"measurement": "Activity", "setting": "Mus musculus [2]", "value": 51, "unit": "%"}, {"measurement": "Activity", "setting": "Mus musculus [3]", "value": 213.6, "unit": "mg/dL"}, {"measurement": "Activity", "setting": "Mus musculus [4]", "value": 2.31, "unit": "mM"}, {"measurement": "Activity", "setting": "Mus musculus [5]", "value": "Active"}, {"measurement": "Activity", "setting": "Mus musculus [6]", "value": "Active"}, {"measurement": "Activity", "setting": "Mus musculus [7]", "value": "Active"}, {"measurement": "Activity", "setting": "Mus musculus [8]", "value": 285.3, "unit": "mg/dL"}, {"measurement": "Activity", "setting": "Mus musculus [9]", "value": "Active"}, {"measurement": "Activity", "setting": "Mus musculus [10]", "value": 0.56, "unit": "mM"}, {"measurement": "Activity", "setting": "Mus musculus [11]", "value": 147.2, "unit": "mg/dL"}, {"measurement": "Activity", "setting": "Mus musculus [12]", "value": 2277.2, "unit": "mg/dL"}, {"measurement": "Activity", "setting": "Mus musculus [13]", "value": 410.7, "unit": "mg/dL"}, {"measurement": "Activity", "setting": "THP-1 [14]", "value": 44, "unit": "%"}, {"measurement": "Activity", "setting": "[15]", "value": "Active"}, {"measurement": "Activity", "setting": "THP-1 [16]", "value": "Active"}, {"measurement": "Activity", "setting": "[17]", "value": "Active"}, {"measurement": "Activity", "setting": "Mus musculus [18]", "value": "Active"}, {"measurement": "Activity", "setting": "Mus musculus [19]", "value": "Active"}, {"measurement": "Activity", "setting": "Mus musculus [20]", "value": "Active"}, {"measurement": "Activity", "setting": "[21]", "value": "Active"}, {"measurement": "Activity", "setting": "Mus musculus [22]", "value": "Active"}, {"measurement": "Activity", "setting": "THP-1 [23]", "value": "Dose-dependent effect"}]}
